# Results from ChEMBL document CHEMBL2406962, “Adenosine Dioxolane Nucleoside Phosphoramidates as Antiviral Agents for Human Immunodeficiency and Hepatitis B Viruses” (ACS Med Chem Lett, 2013).
# Legend:
# [1] = test system: Human immunodeficiency virus 1; experiment: Antiviral activity against Human immunodeficiency virus 1 LAI infected in PHA-stimulated human PBMC; assay type: functional, organism-based
# [2] = test system: Hepatitis B virus; experiment: Antiviral activity against Hepatitis B virus infected in human HepAD38 cells after 5 days; assay type: functional, organism-based; settings: HePAD38, 120 h
# [3] = test system: CCRF-CEM; experiment: Cytotoxicity against human CEM cells after 2 to 4 days by MTT assay; assay type: cell-based
# Procedure, shortened: (§1)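 Cytotoxicity in human PBM cells, Vero (African green monkey kidney epithelial) cells and CEM (human T-cell-derived line) cells, with compounds tested up to 100 μM.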
# [4] = test system: Huh-7; experiment: Cytotoxicity against human HuH7 cells after 2 to 4 days by MTT assay; assay type: cell-based
# [5] = test system: HepG2; experiment: Cytotoxicity against human HepG2 cells after 2 to 4 days by neutral red dye uptake assay; assay type: cell-based
# [6] = test system: Vero; experiment: Cytotoxicity against African green monkey Vero cells after 2 to 4 days by MTT assay; assay type: cell-based; settings: chlorocebus sabaeus; procedure, shortened: as §1
# [7] = test system: PBMC; experiment: Cytotoxicity against human PBMC after 2 to 4 days by MTT assay; assay type: cell-based; procedure, shortened: as §1
# [8] = test system: PBMC; experiment: Drug metabolism in human PBMC assessed as dioxolane-A triphosphate level measured per 10^6 cells at 50 uM after 4 hrs by LC-MS/MS analysis; assay type: ADME, cell-based; design: unit: pmol/10^6 cells
# [9] = test system: PBMC; experiment: Drug metabolism in human PBMC assessed as 6-cyclopropylamino purine dioxolane triphosphate level measured per 10^6 cells at 50 uM after 4 hrs by LC-MS/MS analysis; assay type: ADME, cell-based
# [10] = in vivo; settings: mouse
SMILES,EC50 [1],EC50 [2],CC50 [3],CC50 [4],CC50 [5],CC50 [6],CC50 [7],Drug metabolism [8],Drug metabolism [9],LD50 [10]
Nc1nc(N)c2ncn([C@H]3CO[C@@H](CO)O3)c2n1 [AMDOXOVIR],0.4 µM,> 9 µM,> 100 µM,> 100 µM,> 100 µM,> 100 µM,> 100 µM,,,
CCOC(=O)CCc1ccccc1OP(=O)(N[C@@H](C)C(=O)OCC)OC[C@@H]1OC[C@H](n2cnc3c(OC)ncnc32)O1 (stereo partly drawn),0.42 µM,> 10 µM,> 100 µM,80 µM,> 100 µM,93 µM,> 100 µM,,,
CCOC(=O)[C@H](C)NP(=O)(OC[C@@H]1OC[C@H](n2cnc3c(OC)ncnc32)O1)Oc1ccccc1 (stereo partly drawn),0.34 µM,> 10 µM,> 100 µM,80 µM,> 100 µM,> 100 µM,> 100 µM,,,
CCOC(=O)[C@H](C)NP(=O)(OC[C@@H]1OC[C@H](n2cnc3c(N)ncnc32)O1)Oc1ccccc1 (stereo partly drawn),0.00056 µM,0.03 µM,18 µM,7.3 µM,> 100 µM,80 µM,2 µM,200 pmol,,
Nc1ncnc2c1ncn2[C@H]1CO[C@@H](CO)O1,,,,,,,,0.18 pmol,,
CCOC(=O)[C@H](C)NP(=O)(OC[C@@H]1OC[C@H](n2cnc3c(NC4CC4)ncnc32)O1)Oc1ccccc1 (stereo partly drawn),0.086 µM,0.8 µM,> 100 µM,> 100 µM,> 100 µM,> 100 µM,> 100 µM,0.11 pmol,0.13 pmol,
CCOC(=O)CCc1ccccc1OP(=O)(N[C@@H](C)C(=O)OCC)OC[C@@H]1OC[C@H](n2cnc3c(N)ncnc32)O1 (stereo partly drawn),0.0033 µM,0.3 µM,53 µM,12 µM,> 100 µM,36 µM,12 µM,90 pmol,,
CC(C)OC(=O)CCc1ccccc1OP(=O)(N[C@@H](C)C(=O)OC(C)C)OC[C@@H]1OC[C@H](n2cnc3c(NC4CC4)ncnc32)O1 (stereo partly drawn),11 µM,> 10 µM,84 µM,57 µM,> 100 µM,> 100 µM,> 100 µM,,,
COc1ncnc2c1ncn2[C@H]1CO[C@@H](COP(=O)(N[C@@H](C)C(=O)OC(C)C)Oc2ccccc2CCC(=O)OC(C)C)O1 (stereo partly drawn),7 µM,> 10 µM,> 100 µM,52 µM,> 100 µM,> 100 µM,> 100 µM,,,
CCOC(=O)CCc1ccccc1OP(=O)(N[C@@H](C)C(=O)OCC)OC[C@@H]1OC[C@H](n2cnc3c(NC4CC4)ncnc32)O1 (stereo partly drawn),0.77 µM,> 10 µM,> 100 µM,65 µM,> 100 µM,> 100 µM,> 100 µM,0.14 pmol,0.19 pmol,
OC[C@@H]1OC[C@H](n2cnc3c(NC4CC4)ncnc32)O1,92 µM,> 10 µM,> 100 µM,> 100 µM,> 100 µM,> 100 µM,> 100 µM,,,
Oc1ccccc1 [PHENOL],,,,,,,,,,270 mg/kg
